In ChEMBL document CHEMBL1145922, “1,2-benzisoxazole phosphorodiamidates as novel anticancer prodrugs requiring bioreductive activation” (J Med Chem, 2003) one finds Absorbance, Compound remaining and IC50 data, which are given here for four compounds.

Test [1] is filed under the species Rattus norvegicus. In words: Alkylating Activity after incubation for 30 minutes in rat liver in Hypoxic condition in absence of NADPH. It is filed as functional, organism-based. The gist of the method:
(§1)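 Phenobarbital-induced rat liver S-9 fraction (17.9 or 18.2 mg/mL protein), substrate 2.5 mM final (added in methanol/water 50:50), NADPH 5 mM or no cofactor, 30 min at 37 °C. Hypoxic samples purged with nitrogen 15–20 min in sealed vials. Stopped with ice-cold methanol, proteins removed; alkylating activity by NBP assay, absorbance at 542 nm, mean of two experiments.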

Test [2] is filed under the species Rattus norvegicus. Put plainly: Alkylating Activity after incubation for 30 minutes in rat liver in Hypoxic condition in presence of NADPH. The format is functional, organism-based. The gist of the method:
as §1

The species named for test [3] is Rattus norvegicus. In words: Metabolic stability after incubation for 30 minutes in rat liver in hypoxic condition in absence of NADPH. The format is functional. The gist of the method: (§2)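 Phenobarbital-induced rat liver S-9 fraction, substrate 2.5 mM final, with 5 mM NADPH or no cofactor, 30 min at 37 °C, oxic or nitrogen-purged (hypoxic). Quenched with ice-cold methanol and centrifuged; supernatant analysed by TLC densitometry (ethyl acetate/ethanol eluent) for unchanged parent, reported as % remaining, mean ± SD of three experiments.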

For test [4], the species on record is Rattus norvegicus. In words: Metabolic stability after incubation for 30 minutes in rat liver in hypoxic condition in presence of NADPH. The format is functional. The procedure, abridged: as §2
The species named for test [5] is Rattus norvegicus. In words: Metabolic stability after incubation for 30 minutes in rat liver in oxic condition in absence of NADPH. The format is functional. The gist of the method:
as §2

The species named for test [6] is Rattus norvegicus. Put plainly: Metabolic stability after incubation for 30 minutes in rat liver in oxic condition in presence of NADPH. The format is functional. The procedure, abridged: as §2
In another test the test system is V79. Put plainly: In vitro cytotoxicity against Chinese hamster lung (V-79 cells) fibroblast determined using sulforhodamine B (SRB) assay. The format is functional, cell-based. The note with it: Cricetulus griseus. The gist of the method: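 V-79 Chinese hamster lung fibroblasts, about 15×10^3 cells/well, preincubated 24 h, then drug at eight concentrations for 48 h, aerobic. Fixed with cold TCA, stained with 0.4% SRB, dye solubilized in 10 mM Tris, read at 564 nm. % growth versus untreated control; first-order decay fit gives IC50. Triplicates, three experiments, mean ± SD.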
(The SRB assay estimates cell density from bound dye.)

For test [7], the species on record is Rattus norvegicus. Put plainly: Alkylating Activity after incubation for 30 minutes in rat liver in oxic condition in absence of NADPH. It is filed as functional, organism-based. The gist of the method:
as §1

Test [8] is filed under the species Rattus norvegicus. Put plainly: Alkylating Activity after incubation for 30 minutes in rat liver in oxic condition in presence of NADPH. The format is functional, organism-based. The procedure, abridged: as §1

Where only a bound is given, the exact number is not on record here.

What is called IC50 is the concentration that gives 50% inhibition. Read a high IC50 as weaker potency. `NP(=O)(OCCc1noc2ccc([N+](=O)[O-])cc12)N(CCCl)CCCl` (stereo unspecified): the Absorbance in the test filed under Rattus norvegicus [1] came to 0.85; in the test filed under Rattus norvegicus [2], 2.23. For the same compound, the Compound remaining in the test listed under Rattus norvegicus [3] is reported as 76%; in the test filed under Rattus norvegicus [4], 1%; in the test filed under Rattus norvegicus [5], 79%; in the test listed under Rattus norvegicus [6], 1%. In the test with V79, this compound came in with an IC50 of 311 µM.
Consider `COc1ccc2c(CCOP(N)(=O)N(CCCl)CCCl)noc2c1` (stereo unspecified), for which the Absorbance in the test filed under Rattus norvegicus [7] was 0.32; in the test filed under Rattus norvegicus [8], 2.31; in the test filed under Rattus norvegicus [1], 0.42; in the test listed under Rattus norvegicus [2], 2.35. In addition, the Compound remaining in the test filed under Rattus norvegicus [3] came out at 79%; in the test listed under Rattus norvegicus [4], 45%; in the test listed under Rattus norvegicus [5], 78%; in the test filed under Rattus norvegicus [6], 46%. In the test on V79, inhibition was half-maximal at 241 µM (IC50).
`NP(=O)(OCCc1noc2ccccc12)N(CCCl)CCCl` (stereo unspecified): the Absorbance came to 0.26 in the test listed under Rattus norvegicus [7], 1.97 in the test filed under Rattus norvegicus [8], 0.38 in the test listed under Rattus norvegicus [1] and 2.02 in the test filed under Rattus norvegicus [2]. In addition, the Compound remaining is 98% in the test filed under Rattus norvegicus [3], 34% in the test listed under Rattus norvegicus [4], 97% in the test filed under Rattus norvegicus [5] and 33% in the test filed under Rattus norvegicus [6]. In the test with V79, this compound yielded an IC50 of 411 µM.
In the case of `CCc1noc2ccccc12`, in the test on V79, the half-inhibitory concentration (IC50) is over 2000 µM.
